# In the library only some 3.8% were active in any assay of this set; here they are far more common.
# SIRT5 inh: SIRT5 desuccinylase inhibitors, primary screen, biochemical, fluorescence imaging, single point, set 5; AID 652115, 2013; Purified SirT5, succinyl-peptide AMC, trypsin-coupled fluorescence; 330,000 compounds, 1.1% hits; inhibition, % at 15 µM; in the data active means inhibition above about 15%; inconclusive means no clear call, values can overlap the other calls
# Target sequence (Q9NXA8 whole entry, looked up): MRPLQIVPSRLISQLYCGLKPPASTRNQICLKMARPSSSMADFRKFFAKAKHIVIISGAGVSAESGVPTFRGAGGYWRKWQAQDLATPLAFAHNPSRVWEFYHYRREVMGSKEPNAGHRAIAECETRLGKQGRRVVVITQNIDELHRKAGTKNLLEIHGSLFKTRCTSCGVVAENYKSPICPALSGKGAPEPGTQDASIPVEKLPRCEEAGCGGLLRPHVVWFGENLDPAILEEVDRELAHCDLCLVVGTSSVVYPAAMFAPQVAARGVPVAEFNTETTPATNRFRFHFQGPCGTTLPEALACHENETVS
# FN deposit inh: inhibitors of fibronectin matrix deposition, primary screen, AH1F cells, Alexa488-fibronectin fluorescence, plate reader; AH1F fibroblasts, overnight; inhibition, % at 12.6 µM; 350,000 compounds, 0.086% hits; AID 743247, 2014;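 active means mean inhibition across replicates of 30% or more, regardless of how many single replicates reach that level; inconclusive means mean under 30% yet at least half of replicates reach 30%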;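 further: positive control wells lacked labelled fibronectin entirely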
#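 Material: AH1F fibroblast monolayer depositing Alexa488-labelled fibronectin into matrix / Amount: 10000 AH1F cells per well / Signal: fluorescence 485/525 nm / Medium: DMEM, 2% serum / Compound: single dose, pinned / Incubation: 1 h cell adhesion before compound, then overnight fibronectin incubation / Reagent: Alexa488-FN, 24 nM final / Read-out: inhibition of fibronectin deposition signal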
# DENV2 CPE: inhibitors of DENV2 cytopathic effect, primary screen, cell-based, plate reader, single concentration | DENV2-infected cells, cytopathic effect rescue | 350,000 compounds, 1.7% hits | CPE inhibition, % at 9.99 µM | AID 651640, 2012; in the data active means CPE inhibition above about 20%, passing the limit was not always enough; inconclusive means no clear call, values can overlap the other calls; tested in BHK-21 cells;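 further: 0% = median of neutral control wells and 100% = median of positive control wells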
# FGF22 binding: binders of human FGF22 protein, primary screen, FGF22 synaptogenesis inhibitor project, biophysical, thermal shift, single point; Fibroblast growth factor 22 (Homo sapiens), Q9HCT0; recombinant FGF22 thermal shift, SYPRO orange fluorescence; percent of sucrose octasulfate shift, DMSO zero; activity (Tm shift, normalised), % at 9.99 µM; 340,000 compounds, 1.5% hits; AID 651658, 2012;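 active means mean Tm shift, scaled 0 neutral to 100 positive control, at about 1.3% or above, every replicate too, limit read from the data; inconclusive means no clear call, values can overlap the other calls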
# Target sequence (Q9HCT0 whole entry, looked up): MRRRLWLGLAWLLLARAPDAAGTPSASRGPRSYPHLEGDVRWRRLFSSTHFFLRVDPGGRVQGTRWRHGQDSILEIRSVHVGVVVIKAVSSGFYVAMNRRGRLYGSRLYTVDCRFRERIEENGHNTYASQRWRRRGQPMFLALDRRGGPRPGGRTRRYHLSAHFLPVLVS
# Xi reactivation: activators of inactive X chromosome reactivation, primary screen, imaging, XiGFP fibroblasts, GFP high-content imaging, set 2; XiGFP mouse fibroblasts, % GFP-positive cells imaging, 3 d; cells co-treated with 5-aza-dC sensitizer; scaled so ellipticine positive control = 100%; activation, % at 7.58 µM; 360,000 compounds, 0.055% hits; AID 743238, 2013;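 active means mean normalized replicate activation at least 10% and every replicate at or above 10%; inconclusive means only one of the two criteria met; inactive means mean below 10% and not all replicates reach 10%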;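 further: 0% = median of on-plate neutral control wells and 100% = ellipticine 6 µM median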
#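 material = 68-5-11 XiGFP fibroblast line | medium = DMEM plus 5-aza-dC sensitizer | schedule = 3 days compound exposure | benchmarks = positive control ellipticine, 6 µM final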
# ARNT TACC3 PPI: disruptors of ARNT/TACC3 protein interaction, primary screen, biochemical, AlphaScreen, single concentration; Transforming acidic coiled-coil-containing protein 3 (Homo sapiens), Q9Y6A5; AlphaScreen His-ARNT PAS-B/GST-TACC3 binding, luminescence; TACC3 fragment carries E629A point mutation; inhibition, % at 9.99 µM; 390,000 compounds, 0.66% hits; AID 623870, 2012;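 active means mean inhibition of replicates at least 50% and at least half of replicates each reaching 50%; inconclusive means half or more replicates reach 50% but mean below 50%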;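 further: 0% = complete ARNT plus TACC3 wells and 100% = ARNT alone without TACC3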
# Active calls of the source: *; ? = inconclusive; nt = no result given.
SMILES,SIRT5 inh,FN deposit inh,DENV2 CPE,FGF22 binding,Xi reactivation,ARNT TACC3 PPI
CCOC(=O)N1CCN(CCC(=O)Nc2ccc(OC)cc2OC)CC1,-2,nt,1,0,nt,2
Cc1ccc(N(CC(=O)NC(C)(C)C)C(=O)CNC(=O)c2cccs2)c(C)c1,-1,nt,4,43*,0,-5
COc1ccc(-c2ccccc2)cc1NC(=O)c1cccs1,16*,-6,49*,0,0,-3
CCOC(=O)c1[nH]ncc1CN1CCCC(C(=O)c2cccc(OC(C)C)c2)C1 (centres undefined),nt,6,nt,nt,0,nt
C[C@H](CO)N1C[C@H](C)[C@H](CN(C)Cc2ccc(C(=O)Nc3ccccc3N)cc2)Oc2ccc(NS(=O)(=O)c3ccc(F)cc3)cc2C1=O,nt,-10,-6,0,-1,nt
O=C(Nc1ccccc1)/C(=C/c1ccc(O)cc1)NC(=O)c1ccco1,30*,-15,-2,0,0,-7
NC(=O)CC(NC(=O)Cc1ccc(Cl)cc1)c1ccc(NC2CCN(Cc3ccccc3)CC2)c([N+](=O)[O-])c1 (centres undefined),nt,24,61*,0,0,3
CCOc1cccc(-c2c(C(=O)N/N=C(\C)c3ccccn3)nnn2-c2nonc2N)c1,-5,5,0,0,4,92*
C[C@H](O)C#Cc1ccc2c(c1)O[C@@H](CN(C)CC1CCOCC1)[C@@H](C)CN([C@H](C)CO)S2(=O)=O,nt,-10,-2,0,0,7
O=C(CSc1nc2ccccc2o1)Nc1nccs1,-3,11,nt,2.3*,0,4
COc1ccc2c3c(n(C)c2c1)[C@@H](CO)N(C)CC31CCN(CC2CC2)CC1,nt,nt,48*,0,0,nt
COc1ccc(CC(=O)Nc2ccc(S(=O)(=O)N3CCN(C)CC3)cc2)cc1,18*,2,-4,0,0,-5
Cc1cccc(C)c1OCC(O)Cn1ccnc1C (centres undefined),-2,-10,40*,0,0,0
N#C[C@@H]1[C@H](c2ccccc2-c2ccc(F)cc2)[C@H](CO)N1c1ncc(-c2ccccc2)s1,nt,-4,-8,0,0,nt
O=C1C=C(c2ccccc2Oc2ccccc2)C[C@@H](c2ccc(F)cc2)C1,nt,-2,-4,43*,0,nt
COc1ccc(S(=O)(=O)Nc2ccc3c(c2)CC(=O)N([C@H](C)CO)C[C@H](C)[C@@H](CN(C)Cc2ccc(C(=O)O)cc2)O3)cc1,nt,1,0,0,0,nt
O=C(Nc1ccc2nc3n(c(=O)c2c1)CCCC3)c1ccccc1F,2,-1,39*,0,0,9
O=[N+]([O-])c1ccc(CSc2nc3ccccc3[nH]2)cc1,-1,-11,0,0,0,2
C[C@H](CO)N1C[C@H](C)[C@H](CN(C)C)Oc2cc(-c3ccc(C#N)cc3)ccc2S1(=O)=O,1,nt,-4,0,-2,26
Cn1cc([N+](=O)[O-])c(C(=O)Nc2ccc(-c3nc4ccccc4[nH]3)cc2)n1,-8,10,-11,0,0,-1
Cn1cnc(S(=O)(=O)N2CCCCN3[C@H](C2)[C@@H](c2ccc(-c4ccccc4)cc2)[C@@H]3CO)c1,0,nt,6,0,0,0
CC(C)NC(=O)Nc1ccc2c(c1)C(=O)N([C@H](C)CO)C[C@@H](C)[C@H](CN(C)C(=O)NC1CCCCC1)OCCCC[C@@H](C)O2,7,nt,0,0,0,2
CCc1ccc(CNC(=O)c2nn(C)c3c2CS(=O)(=O)c2ccccc2-3)cc1,-8,-4,-7,68*,0,0
